# Yeast superoxide – lowers age-related superoxide in aged yeast cells | S. cerevisiae aged cells, superoxide DHE fluorescence; active compounds read low | superoxide response (% of plate mean), % at 10 µM | hit rate 0.18% among 330,000 | AID 2690;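 active = superoxide response under a set limit, about three screen SD below normal, cut at about 65% in these data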;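 also: yeast aged for seven days with compound at 30 °C before DHE staining; 100% = average MFI of all compound-treated wells on the plate with controls excluded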
# proKLK7 act – activators of human kallikrein-7 zymogen | purified proKLK7, EDANS-DABCYL substrate fluorescence; 100% is mature enzyme control, 0% vehicle | activation, % at 7 µM | hit rate 0.9% among 370,000 | P49862;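 active = activation above the mean of all tested compounds plus 3 SD, computed per campaign excluding outliers beyond control limits, cut at about 13% in these data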
# Target sequence (P49862 whole entry, looked up): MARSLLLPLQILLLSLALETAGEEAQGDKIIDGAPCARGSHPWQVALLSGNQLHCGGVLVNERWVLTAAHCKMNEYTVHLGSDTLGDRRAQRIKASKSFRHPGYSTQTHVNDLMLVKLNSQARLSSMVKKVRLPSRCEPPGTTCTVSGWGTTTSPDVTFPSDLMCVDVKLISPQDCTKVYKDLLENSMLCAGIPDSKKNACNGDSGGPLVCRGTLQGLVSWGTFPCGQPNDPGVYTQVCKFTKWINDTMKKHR
# Rce1 inhib – inhibitors of yeast Ras-converting enzyme; Q03530; yeast membranes, quenched prenylated peptide cleavage fluorescence; calls only; hit rate 0.27% among 290,000; AID 2563;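 active = fall in fluorescence gain of 50% or more versus controls, with final raw signal at or below 3038400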;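 also: plate controls were neutral control wells for no effect and wells lacking membranes for full effect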
# Target sequence (Q03530 whole entry, looked up): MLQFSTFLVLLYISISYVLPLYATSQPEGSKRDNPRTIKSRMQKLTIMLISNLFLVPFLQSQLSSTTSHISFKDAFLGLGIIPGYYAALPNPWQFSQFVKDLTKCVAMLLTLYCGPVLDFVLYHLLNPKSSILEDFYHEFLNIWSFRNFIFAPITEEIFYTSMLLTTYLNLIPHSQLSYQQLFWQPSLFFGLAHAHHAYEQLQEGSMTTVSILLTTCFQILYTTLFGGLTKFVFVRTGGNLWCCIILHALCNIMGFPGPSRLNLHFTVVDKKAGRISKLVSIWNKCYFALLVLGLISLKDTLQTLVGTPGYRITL
# T cell modulator – T cell immune modulators affecting CD8 T cell-vesicle binding | 2C CD8+ T cell-vesicle binding, flow cytometry; active compounds read low | response (vesicle binding), % at 7 µM | hit rate 0.068% among 330,000 | AID 2052;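 active = response, share of CD8 T cells binding vesicles, and their 90th percentile fluorescence all below set limits, cut at about 80% in these data, passing the limit was not always enough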;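 also: values below 100% mean blocked vesicle binding to the CD8+ T cells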
#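 Read-out – percent CD8+ FL2 mean versus row control · System – murine 2C transgenic CD8+ T lymphocytes · Times – 1.5 h cell–vesicle binding at 37 °C, then 20 min icy labelling · Control set – naked vesicles low, QL9 vesicles with vehicle high · Detection – cytometric PE anti-B7-1 and Alexa647 anti-CD8 signals after 1% paraformaldehyde fixation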
# V-ATPase pH – yeast V-ATPase proton transport regulation by pHLuorin; S. cerevisiae, pHLuorin cytosolic pH fluorescence; response, % at 10 µM; hit rate 0.37% among 350,000; AID 504577; in the data active = response mostly above about 7.3%, no sharp cut-off; inactive = mostly below about 5.4%; also: actives read high
# MIN6 prolif – induces beta-cell replication in MIN6 cells | MIN6 cells proliferation, ATPlite luminescence, 48 h; cells starved in 0.2% serum; 100% = growth in 10% serum | proliferation, % at 10 µM | hit rate 0.29% among 330,000 | AID 2380;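 active = compounds whose signal lies at least 3.5 SD above the mean of all wells on their plate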;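 also: 0% = DMSO-treated cells in low-serum medium and 100% = 10% serum control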
# * = called active by the depositor; i = inactive; · = not tested or not shown; + = active, no number. Rows were chosen to be rich in hits. Some 1.9% of all compounds tested hit in one or more screens of this group.
SMILES,Yeast superoxide,proKLK7 act,Rce1 inhib,T cell modulator,V-ATPase pH,MIN6 prolif
Cc1cccc(N2CCc3c2nc2ccc(Br)cc2c3N)c1,103,-1,+,521,3,-4
CC(=O)Oc1ccc(/C=C(\NC(=O)c2cccc(Br)c2)C(=O)Nc2ccc(C(=O)O)cc2)cc1,105,0,i,221,4,-1
CC(=O)Nc1ccc(NC(=O)C(C)OC(=O)[C@@H]2CCCN2C(=O)c2cccs2)cc1 (some centres not stated),101,1,·,65*,1,-2
CC(C)Cn1nc(NC(=O)C2CCCO2)c2cc3ccccc3nc21 (configuration not stated),103,1,i,154,3,6.5*
O=C(c1cccn2c(=O)c3cc(Cl)ccc3nc12)N1CCN(Cc2ccc3c(c2)OCO3)CC1,118,-29,i,178,1,-4
C=CCNS(=O)(=O)c1cccc2cc(C(=O)O)c(O)cc12,86,27*,i,200,2,-1
O=C(O)c1cc(S(=O)(=O)Nc2cccc3ccccc23)c(Cl)cc1Cl,103,1,i,322,0,-2
CC1(C)NC(=O)N(CCCCOc2cccc(C(F)(F)F)c2)C1=O,100,0,i,507,15*,1
COCCCNC(=O)C[C@H]1C[C@H](C(=O)N(C(C)C)C(C)C)[C@@]2(C)c3[nH]c4cc(CCC(=O)N(C)C)ccc4c3CCN2C1=O,99,2,·,·,0,·
Cc1ccc2[nH]c3c(c2c1)CCCC3=O,83,6,i,496,4,4
COc1ccccc1-c1nnc(N)s1,90,0,+,283,-4,-2
O=C(CSc1nncn1-c1ccccc1)NC1CCCC1,111,0,i,324,-2,2
COc1ccc(-c2oc3ccc(N4CCOCC4)cc3c2C#Cc2ccc(N)cc2)cc1,97,-12,+,285,4,-9
Cc1c(C(=O)O)sc(S(=O)(=O)N2CCN(C(=O)Cc3ccc(F)cc3)CC2)c1C(=O)O,105,0,·,312,-5,2
CCOc1ccc(C(=O)Nc2cnn(Cc3ccc(Cl)c(Cl)c3)c2)cc1,111,1,i,392,40*,-5
COc1ccc(N(CC(=O)Nc2ccc(Cl)cc2)S(=O)(=O)c2c(C)n[nH]c2C)cc1,106,0,i,242,1,0
CCN(CC)CCNC(=O)c1ccc(NC(=O)c2ccc(C(=O)c3ccccc3)cc2)cc1,86,0,i,76*,-2,-3
CC(=O)N1CC=C2C(C#N)=C(N)C(C#N)(C#N)C(CCc3ccccc3)C2C1 (configuration not stated),110,12,i,256,1,-2
CN(C(=O)COC(=O)c1cc([N+](=O)[O-])ccc1Sc1ccccc1)C1CCS(=O)(=O)C1 (configuration not stated),93,1,+,162,2,-2
COCCN(CCOC)C(=O)[C@H](CCc1ccccc1)NC(=O)[C@H]1O[C@@H](n2cnc3c(N)ncnc32)[C@H](O)[C@@H]1O,·,0,·,·,·,·
CCn1cc(S(=O)(=O)CC(=O)Nc2ccc(OC)cc2)c2ccccc21,116,0,i,330,16*,1
O=C(NCc1ccco1)c1ccc2c(c1)N(Cc1ccc(Cl)cc1)CCS2,97,-27,i,126,14*,-6
CCc1nn2cc(-c3ccccc3)nc2s1,109,0,i,299,2,-5
C=CCCC1CN(Cc2ccc(OC)cc2)S(=O)(=O)c2c(Oc3ccc(C)cc3)cccc2O1 (configuration not stated),·,1,·,·,·,·
CC(C)N(C(=O)[C@H]1CC(CC(=O)NCc2ccco2)C(=O)N2CCc3c([nH]c4ccccc34)[C@]12C)C(C)C (some centres not stated),114,1,·,638,0,-4
SMILES,Yeast superoxide,proKLK7 act,Rce1 inhib,T cell modulator,V-ATPase pH,MIN6 prolif
CCn1c(=O)c2cc(C(=O)NC(C)C)sc2c2ccccc21,101,3,i,163,-2,4
O=S(=O)(c1ccccc1)N1CCN=C1SCc1ccc(Cl)c(Cl)c1,95,0,i,259,37*,-6
CCOc1ccccc1-c1c2cc(O)c(=O)cc-2oc2cc(O)c(O)cc12,·,·,·,·,75*,·
Cc1ccccc1-c1ccc2c(c1)[C@@H]1C[C@H](N(C)C(=O)Nc3ccccc3)[C@H]([C@H](C)O)CN1CC2,·,3,·,·,·,·
O=C(C[n+]1cc2ccccc2c2ccccc21)c1ccccc1,90,-3,+,364,4,-4
COc1ccc(C(O)c2coc3ccc(O)c(CN(C)C)c23)cc1 (configuration not stated),104,-1,i,6.9*,-3,-1
O=c1c(-c2ccccc2)c(O)c2ccccc2n1-c1ccccc1,93,0,+,548,-2,0
CS(=O)(=O)N1CCC(C(=O)Nc2ccc(F)cc2)CC1,105,0,i,158,-2,-2
CC(C)N(C(=O)[C@H]1C[C@H](CC(=O)NCc2ccco2)C(=O)N2CCc3c([nH]c4cc(-c5ccco5)ccc34)[C@]12C)C(C)C,87,35*,·,·,0,·
Cn1c(CNC(=O)CNC(=O)c2ccc(F)cc2)cc(=O)n(C)c1=O,85,0,i,0.0*,-1,2
O=[N+]([O-])c1ccc(Cn2ccc3ccc(-c4ccc5ccn(Cc6ccccc6)c5c4)cc32)cc1,·,-1,·,·,·,·
CCCCN(C)c1nc(C)nc2c1nnn2Cc1ccccc1,·,1,·,·,·,·
Cc1cccc(OCC(=O)Nc2ccccc2N2CCCCC2)c1C,85,1,i,153,8.8*,-7
CCCCNc1ncnc2c1cnn2-c1ccc(Cl)cc1,85,0,i,i,1,-3
COc1ccc(-n2nc(C(=O)NCC(=O)N3CCCC(C)C3)c3ccccc3c2=O)cc1 (configuration not stated),99,2,i,240,7,0
COc1cc(C(=O)NNC(=O)CNC(=O)C2CCCCC2)ccc1OC(C)C,123,1,·,568,1,2
COc1ccc(C2c3c(ncn(CCCO)c3=N)Oc3ccc4ccccc4c32)cc1 (configuration not stated),104,0,+,206,-1,-4
COc1cc2c(cc1OC)C(C)N(C(=O)[C@@H](NC(=O)c1ccccc1)C(C)C)CC2 (some centres not stated),102,0,i,30,1,1
COC(=O)C12C=C3CC(c4ccc(C)s4)=C3C(=O)N1Cc1[nH]c3ccccc3c1C2 (configuration not stated),·,-1,·,·,·,·
